Laboratory results as given in ChEMBL document CHEMBL1144771, “Synthesis of 1-substituted 3-pyridinylmethylidenylindolin-2-ones and 1-substituted 3-quinolinylmethylidenylindolin-2-ones as the enhancers of ATRA-induced differentiation in HL-60 cells” (Bioorg Med Chem, 2008).
The source made the active and inactive calls. The rule behind the calls is not given here.

Key:
HL-60 [1] = assay: Induction of cell differentiation in human HL60 cells at 5.0 uM after 72 hrs by NBT reduction assay relative to control; type: functional
HL-60 [2] = assay: Cytotoxicity against human HL60 cells at 2.5 uM after 72 hrs by MTT assay relative to control; type: functional
Method in brief: (§1)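 Log-phase HL-60 cells at 4×10^4 cells/mL in RPMI-1640 with 10% FBS, 37 °C, 5% CO2. Treated 72 h with compound, with or without 5 nM ATRA. Cells washed in cold PBS, given MTT (5 mg/mL solution) in HBSS for 2 h at 37 °C in the dark. Formazan dissolved in DMSO, absorbance read at 570 nm. Viability given as % of vehicle control; means ± SD, four independent experiments.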

HL-60 [3] = assay: Induction of cell differentiation in human HL60 cells at 1.0 uM after 72 hrs by NBT reduction assay; type: functional
HL-60 [4] = assay: Induction of cell differentiation in human HL60 cells at 2.5 uM after 72 hrs by NBT reduction assay; type: functional
HL-60 [5] = assay: Cytotoxicity against human HL60 cells at 1.0 uM after 72 hrs by MTT assay; type: functional; method in brief: as §1
HL-60 [6] = assay: Cytotoxicity against human HL60 cells at 5.0 uM after 72 hrs by MTT assay relative to control; type: functional; method in brief: as §1
HL-60 [7] = assay: Cytotoxicity against human HL60 cells after 72 hrs by MTT assay; type: functional, cell-based; method in brief: as §1
HL-60 [8] = assay: Cytotoxicity against human HL60 cells at 0.5 uM after 72 hrs by MTT assay relative to control; type: functional; method in brief: as §1
HL-60 [9] = assay: Induction of cell differentiation in human HL60 cells at 0.1 uM after 72 hrs by NBT reduction assay; type: functional
HL-60 [10] = assay: Cytotoxicity against human HL60 cells at 0.1 uM after 72 hrs by MTT assay relative to control; type: functional; method in brief: as §1
HL-60 [11] = assay: Induction of cell differentiation in human HL60 cells at 0.5 uM after 72 hrs by NBT reduction assay; type: functional
HL-60 [12] = assay: Cytotoxicity against human HL60 cells at 1.0 uM after 72 hrs by MTT assay relative to control; type: functional; method in brief: as §1
HL-60 [13] = assay: Cytotoxicity against human HL60 cells at 0.5 uM after 72 hrs by MTT assay; type: functional; method in brief: as §1
HL-60 [14] = assay: Induction of cell differentiation in human HL60 cells at 2.5 uM after 72 hrs by NBT reduction assay relative to control; type: functional
HL-60 [15] = assay: Effect on morphology in human HL60 cells assessed as spindle-shape at 2 uM after 72 hrs; type: functional, cell-based
Method in brief: (§2)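 HL-60 cells (4×10^4) treated 72 h with vehicle, 2 µM compound alone, 2 µM compound plus 5 nM ATRA, 5 nM ATRA, or 1 µM ATRA. Unstained cells examined for spindle shape at 200× magnification. Liu's-stained cells examined by optical microscopy for horseshoe-shaped nuclei.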

HL-60 [16] = assay: Effect on morphology in human HL60 cells assessed as population of horseshoe-shape nuclei at 2 uM after 72 hrs; type: functional, cell-based; method in brief: as §2
HL-60 [17] = assay: Induction of cell differentiation in human HL60 cells at 5.0 uM after 72 hrs by NBT reduction assay; type: functional
HL-60 [18] = assay: Cytotoxicity against human HL60 cells at 2.5 uM after 72 hrs by MTT assay; type: functional; method in brief: as §1
HL-60 [19] = assay: Induction of cell differentiation in human HL60 cells at 2.0 uM after 72 hrs by NBT reduction assay relative to control; type: functional
HL-60 [20] = assay: Cytotoxicity against human HL60 cells at 2 uM after 72 hrs by MTT assay relative to control; type: functional; method in brief: as §1
HL-60 [21] = assay: Cytotoxicity against human HL60 cells at 1.0 uM after 72 hrs by MTT assay relative to ATRA; type: functional; details: in the assay text read “relative to control” for “relative to ATRA”; method in brief: as §1
HL-60 [22] = assay: Cytotoxicity against human HL60 cells at 5.0 uM after 72 hrs by MTT assay; type: functional, cell-based; method in brief: as §1
HL-60 [23] = assay: Induction of cell differentiation in human HL60 cells at 10.0 uM after 72 hrs by NBT reduction assay; type: functional
HL-60 [24] = assay: Cytotoxicity against human HL60 cells at 10.0 uM after 72 hrs by MTT assay relative to control; type: functional; method in brief: as §1
HL-60 [25] = assay: Cell cycle arrest in human HL60 cells assessed as increase in G0/G1 phase accumulation at 2 uM after 72 hrs by flow cytometry; type: functional
Method in brief: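 HL-60 cells at 4×10^4 cells/mL, 72 h with vehicle, ATRA (5 nM or 1 µM), 2 µM compound alone, or 2 µM compound plus 5 nM ATRA. Cells fixed in 70% ice-cold ethanol at -20 °C overnight. Stained 30 min at 37 °C in the dark with 1% Triton X-100, 0.1 mg/mL RNase and 4 µg/mL propidium iodide. G0/G1 fraction by flow cytometry; means ± SD, four experiments.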

[26] = Cytotoxicity against human leukocytes after 48 hrs by MTT assay; type: cell-based; details: Leukocyte
Method in brief: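 Human normal leukocytes in RPMI-1640 with 10% FBS. Treated with vehicle, compound alone, or compound plus 5 nM ATRA; 48 h per the legend (72 h per methods). Viability by MTT with formazan absorbance at 570 nm; 50% growth-inhibition concentration reported. Means ± SD, four experiments.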

HL-60 [27] = assay: Cytotoxicity against human HL60 cells at 2 uM after 72 hrs by MTT assay; type: functional, cell-based; method in brief: as §1
HL-60 [28] = assay: Induction of cell differentiation in human HL60 cells at 2.0 uM after 72 hrs by NBT reduction assay; type: functional, cell-based

| Compound | Activity (HL-60 [2]) | Activity (HL-60 [3]) | Activity (HL-60 [4]) | Activity (HL-60 [6]) | IC50 (HL-60 [7]; Homo sapiens, HL-60, 72 h) | Activity (HL-60 [11]) | Activity (HL-60 [12]) | Activity (HL-60 [17]) | further results |
| --- | --- | --- | --- | --- | --- | --- | --- | --- | --- |
| O=C1/C(=C\c2cnc3ccccc3c2)c2ccccc2N1Cc1ccccc1 | 70.6% | 0.7% | 0.8% | 10.9% | 3.2 µM | – | – | – | Activity (HL-60 [1]): 23.6%; Activity (HL-60 [5]): 117.4% |
| O=C1/C(=C\c2ccncc2)c2ccccc2N1Cc1ccc2ccccc2c1 | – | Toxic | – | – | – | 0.7% | – | – | Activity (HL-60 [8]): 59.6%; Activity (HL-60 [9]): 0.8%; Activity (HL-60 [10]): 78.2%; Activity (HL-60 [5]): Toxic |
| O=C1/C(=C\c2ccncc2)c2ccccc2N1Cc1ccccc1 | 24.4% | 1.2% | – | – | 1.9 µM | 0.3% | 85.6% | – | Activity (HL-60 [13]): 101%; Activity (HL-60 [14]): 7% |
| CC(c1ccccc1)N1C(=O)/C(=C\c2ccc3ccccc3n2)c2ccccc21 (centres undefined) | 81.3% | 0.8% | 1% | 18.5% | 3.4 µM | – | – | – | Activity (HL-60 [1]): 15%; Activity (HL-60 [5]): 103.2% |
| CC(c1ccccc1)N1C(=O)/C(=C\c2cnc3ccccc3c2)c2ccccc21 (stereo in doubt; 25) [listing 1 of 2 here] | – | – | – | – | – | – | – | – | Activity (HL-60 [15]): Active; Activity (HL-60 [16]): Active |
| O=C1/C(=C\c2ccc3ccccc3n2)c2ccccc2N1Cc1ccccc1 | 55.7% | 2% | 2% | 12.2% | 2.8 µM | – | 82.7% | 4.4% | – |
| O=C1/C(=C\c2cccnc2)c2ccccc2N1Cc1ccccc1 | 75.9% | 0.7% | 0.8% | 25.4% | 3.8 µM | – | 93.2% | 2.7% | – |
| O=C1/C(=C\c2ccccn2)c2ccccc2N1Cc1ccccc1 | – | 0.7% | 0.7% | 24.7% | 3.6 µM | – | – | 3.4% | Activity (HL-60 [5]): 116.6%; Activity (HL-60 [18]): 98.5% |
| CC(c1ccccc1)N1C(=O)/C(=C\c2cnc3ccccc3c2)c2ccccc21 (stereo in doubt; 25Z) | – | 3.8% | – | – | 1.5 µM | 1.3% | 82.3% | – | Activity (HL-60 [19]): 40.8%; Activity (HL-60 [20]): 20.3%; Activity (HL-60 [13]): 116.1% |
| CC(c1ccccc1)N1C(=O)/C(=C\c2cccnc2)c2ccccc21 (centres undefined) | 87% | 0.8% | 2.5% | 19.6% | 3.3 µM | – | 88% | – | Activity (HL-60 [14]): 2.5% |
| O=C1/C(=C\c2cc[n+]([O-])cc2)c2ccccc2N1Cc1ccccc1 | 43.4% | 1.6% | 3.2% | 22% | 2.9 µM | – | – | – | Activity (HL-60 [1]): 11.5%; Activity (HL-60 [21]): 90% |
| CC(c1ccccc1)N1C(=O)/C(=C\c2ccnc3ccccc23)c2ccccc21 (centres undefined) | 31% | 1.2% | – | – | – | – | 72.6% | Toxic | Activity (HL-60 [22]): Toxic; Activity (HL-60 [14]): 20.8% |
| O=C1/C(=C\c2ccnc3ccccc23)c2ccccc2N1Cc1ccccc1 | – | 0.8% | – | 73.8% | 10.6 µM | – | 85.2% | 2.1% | Activity (HL-60 [23]): 4.7%; Activity (HL-60 [24]): 51.2% |
| CC(c1ccccc1)N1C(=O)/C(=C/c2cnc3ccccc3c2)c2ccccc21 (centres undefined) | – | 4.3% | – | – | 1.4 µM | 0.8% | 82.9% | – | Activity (HL-60 [19]): 37.7%; Activity (HL-60 [20]): 25.5%; Activity (HL-60 [13]): 109.9% |
| CC(c1ccccc1)N1C(=O)/C(=C\c2cnc3ccccc3c2)c2ccccc21 (stereo in doubt; 25) [listing 2 of 2 here] | – | 0.3% | – | – | – | 0.8% | 70.9% | – | Activity (HL-60 [8]): 89.5%; Activity (HL-60 [19]): 33.9%; Activity (HL-60 [20]): 24.7%; Activity (HL-60 [25]): 49.8%; IC50 [26]: 14 µM; IC50 (HL-60 [7]; hl-60): 1.4 µM |
| CC(c1ccccc1)N1C(=O)/C(=C\c2ccccn2)c2ccccc21 (centres undefined) | 87.1% | 0.7% | 0.7% | 55.7% | 5.9 µM | – | 90% | 2% | – |
| CC(c1ccccc1)N1C(=O)/C(=C\c2ccncc2)c2ccccc21 (centres undefined) | – | 0.8% | – | – | – | 1% | 49.2% | – | Activity (HL-60 [27]): Toxic; Activity (HL-60 [8]): 66.7%; Activity (HL-60 [28]): Toxic |
| O=C1/C(=C\c2ccncc2)c2ccccc2N1Cc1cccc2ccccc12 | – | 0.5% | Toxic | – | – | 0.8% | – | – | Activity (HL-60 [13]): 103.6%; Activity (HL-60 [5]): 90.8%; Activity (HL-60 [18]): Toxic |
